From article PMC6588464 (Cell chemical biology, 2019)

How the values were obtained:
CDK12/13 = details: ref Zhang et al., 2016; Gao et al., 2018; cited from earlier work
CDK7-cyclin H [1] = test: Competitive bioTHZ1 pulldown in HAP1 cells; format: cell-based, human; details: for time required for equivalent engagement of CDK7 (>50%): compared with 30 min for YKL-5-124
HAP1 cells [2] = test: Growth rate inhibition; format: cell-based, human; details: for GRmax: HAP1 wild-type, 72 hours
Procedure, shortened: (§1)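 HAP1 WT or CDK7-C312S cells were seeded at 500 cells/well, adhered 24 h, then treated with a dilution series for 72 h. Live cells were identified by a dead-cell stain and Hoechst nuclear segmentation and counted at dosing and at 72 h. Counts were normalised to same-plate DMSO controls to give growth rate inhibition (GR) values. Technical duplicates in biological triplicate.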

Jurkat cells = test: Proliferation assay, Cell Titer Glo; format: cell-based, human; details: 72 h, highest concentrations
Procedure, shortened: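 Jurkat cells at 2 × 10^4 cells/mL were exposed 72 h to compound at final concentrations from 20μM to 600pM. Viability was read by CellTiter-Glo luminescence, and IC50 was fitted by nonlinear regression. Run in triplicate.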

cyclin K- CDK12/13 = details: HAP1 cells, 6 hours
[3] = system: CDK7-C312S expressing HAP1 cells; test: Growth rate inhibition; format: cell-based, human; details: for GRmax in CDK7-C312S cells: HAP1 CDK7-C312S, 72 hours
Procedure, shortened: as §1

HAP1 cells [4] = test: LIVE/DEAD dye staining in HAP1 cells; format: cell-based, human; details: HAP1 WT and CDK7-C312S, 72 hours
Procedure, shortened: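 HAP1 WT and CDK7-C312S cells were plated at 500 cells/well and allowed to adhere 24 h before a dilution series of test compound. Cells were analysed at time of dosing and after 72 h. After a 1 h EdU pulse they were stained with LIVE/DEAD Far Red (1:2000), then fixed with 3.7% formaldehyde for 30 min. Mean dye intensity within Hoechst nuclear masks classified cells as live or dead. Technical duplicates, biological triplicate.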

HAP1 cells [5] = test: Cell cycle analysis; format: cell-based, human; details: HAP1 WT, 72 hours
Procedure, shortened: (§2)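 HAP1 WT and CDK7-C312S clones were seeded at 500 cells/well and allowed to adhere 24 h, then given a compound dilution series. Cells were analysed at dosing and after 72 h: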

CDK7 [6] = format: cell-based, Human; details: at 10μM, Hela cells treated 6 hours, wild-type CDK7
Procedure, shortened: (§3)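 HeLa cells stably expressing FLAG-tagged wild-type or C312S CDK7 were treated 6 h with compound or DMSO and lysed. Substrate was 1 μg RPB1 with 25 μM ATP plus 10 μCi 32P-ATP. Read-out was SDS-PAGE and phosphorimaging.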

CDK2(T160) = test: Western blot of CDK2 T-loop phosphorylation in HAP1 cells; format: cell-based, human; details: HAP1 WT, 24 hours, 125 nM to 2 μM YKL-5-124 or 2 μM YKL-5-167
Procedure, shortened: (§4)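 HAP1 WT and CDK7-C312S cells were treated 24 h across a concentration range, or with 2μM over a time course. Cells were lysed 30 min on ice in RIPA (50mM Tris-HCl, 150 mM NaCl, 1% NP-40, 0.5% deoxycholate, 0.1% SDS, pH 7.4) with protease/phosphatase inhibitors and nuclease. Blots were probed for phospho-T161 CDK1, phospho-T160 CDK2 and the total proteins, and detected with infrared-labelled secondaries.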

CDK7-cyclin H [7] = test: Competitive bioTHZ1 pulldown in Jurkat cells; format: cell-based, human; details: Jurkat cells versus HAP1 cells
CDK7 [8] = test: KiNativ profiling in Jurkat cells; format: cell-based, human; details: 1μM, 6 hours
Procedure, shortened: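 Jurkat cells were treated 6 h with 1μM compound or DMSO, then sonicated in 50 mM HEPES pH 7.5, 150 mM NaCl, 0.1% Triton X-100 with phosphatase inhibitors. Cleared lysate was labelled 10 min with 20 μM desthiobiotin-ATP acyl-nucleotide probe, denatured, alkylated and trypsin-digested for 1 h at 37°C. Probe-labelled peptides were captured on streptavidin and quantified by mass spectrometry as probe-binding block versus DMSO.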

phospho-CDK1(T161) = test: Western blot of CDK1 T-loop phosphorylation in HAP1 cells; format: cell-based, human; details: for effect on CDK1 T-loop phosphorylation: HAP1 WT, 24 hours, 125 nM to 2 μM YKL-5-124 or 2 μM YKL-5-167
Procedure, shortened: as §4

[9] = system: Pol II CTD S2/S5/S7 phosphorylation; test: Western blot of RNA Pol II CTD phosphorylation in HAP1 and Jurkat cells; format: cell-based, human; details: up to 2 uM, combination with 250nM THZ531
Procedure, shortened: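 HAP1 WT and CDK7-C312S cells were treated 24 h with compound at the indicated concentrations, alone or with 250nM CDK12/13 inhibitor co-treatment. Lysis was 30 min on ice in RIPA buffer (50mM Tris-HCl, 150 mM NaCl, 1% NP-40, 0.5% deoxycholate, 0.1% SDS, pH 7.4) with protease/phosphatase inhibitors and nuclease. Pol II CTD phospho-serine marks were immunoblotted and detected with infrared-labelled secondary antibodies (1:10,000).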

PARP cleavage = test: Western blot for PARP cleavage; format: cell-based, human; details: HAP1, all conditions up to 2 μM and 48 hours
CDK13 = details: ATP 1mM, at the concentrations tested
CDK7/CycH/Mat1 = CDK7/CycH/Mat1 (Homo sapiens, UniProt P50613); test: Covalent inhibition kinetics, peptide substrate mobility shift assay; format: biochemical
WT HAP1 cells = test: RNA sequencing, differential expression and Jaccard analysis in HAP1 WT cells; format: cell-based, human; details: WT HAP1, 500nM, 24 hr, log2 fold change >1.5
Procedure, shortened: (§5)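 HAP1 WT or CDK7-C312S cells (1×106) were treated 24 h with 500nM or 2μM compound, alone or combined with a 250nM CDK12/13 inhibitor, with DMSO controls. RNA-seq was run in triplicate and genes were called differentially expressed at log2 fold change >1.5. Gene-set overlap between treatments was scored by Jaccard similarity index.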

CDK7 [10] = target: CDK7 (Homo sapiens, UniProt P50613); test: Radioactive in vitro kinase assay at 1 mM ATP; format: biochemical; details: read-out: IC50 for CDK7; ATP concentration of 1mM
[11] = system: CDK7-cyclin H-MAT1 trimeric complex; test: Mass spectrometry analysis of covalent labeling of recombinant CAK complex; format: binding; details: recombinant complex incubated 4 hours at 37 °C
Procedure, shortened: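 Recombinant CAK complex (CDK7/cyclin H/MNAT1) was incubated with test compound or DMSO for 4 h at 37 °C and resolved by SDS-PAGE, then analysed by nanoLC/MS. Two unlabeled, non-cysteine CDK7 peptides served for normalization. For CE-MS, treated complex was denatured (0.1% Rapigest final), reduced (10 mM DTT), alkylated (22.5 mM iodoacetamide) and trypsin-digested overnight at 37 °C.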

CDK9/CycT1 = CDK9/CycT1 (Homo sapiens, UniProt P50750); test: Adapta Eu kinase assay, Km ATP; format: biochemical; details: read-out: IC50 CDK9
CDK7/Mat1/CycH = CDK7/Mat1/CycH (Homo sapiens, UniProt P50613); test: Adapta Eu fixed time point in vitro kinase assay, Km ATP; format: biochemical
CDK2/CycA = CDK2/CycA (Homo sapiens, UniProt P24941); test: Z'LYTE kinase assay, Km ATP; format: biochemical; details: read-out: IC50 CDK2
[12] = system: HAP1 cells expressing CDK7-C312S; test: Cell cycle analysis; format: cell-based, human; details: 72 hours
Procedure, shortened: as §2

CDK12 = test: Radioactive in vitro kinase assay at 1 mM ATP; format: biochemical; details: ATP 1mM, at the concentrations tested
CDK7-C312S cells = format: cell-based, human; details: 500nM, 24 hr
Procedure, shortened: as §5

CDK7 C312S = format: cell-based, Human
Procedure, shortened: as §3

Sequence of CDK7/CycH/Mat1 (P50613 whole entry): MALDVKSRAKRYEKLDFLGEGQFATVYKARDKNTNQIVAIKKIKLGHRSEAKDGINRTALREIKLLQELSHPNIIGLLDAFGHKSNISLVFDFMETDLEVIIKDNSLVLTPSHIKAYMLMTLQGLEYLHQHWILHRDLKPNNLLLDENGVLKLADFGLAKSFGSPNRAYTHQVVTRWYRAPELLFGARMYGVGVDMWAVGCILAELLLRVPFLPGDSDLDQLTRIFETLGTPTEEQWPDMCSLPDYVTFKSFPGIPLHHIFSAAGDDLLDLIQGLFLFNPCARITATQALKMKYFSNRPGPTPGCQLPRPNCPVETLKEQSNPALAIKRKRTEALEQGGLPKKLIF
Sequence of CDK7/CycH/Mat1 (P51946 whole entry partner): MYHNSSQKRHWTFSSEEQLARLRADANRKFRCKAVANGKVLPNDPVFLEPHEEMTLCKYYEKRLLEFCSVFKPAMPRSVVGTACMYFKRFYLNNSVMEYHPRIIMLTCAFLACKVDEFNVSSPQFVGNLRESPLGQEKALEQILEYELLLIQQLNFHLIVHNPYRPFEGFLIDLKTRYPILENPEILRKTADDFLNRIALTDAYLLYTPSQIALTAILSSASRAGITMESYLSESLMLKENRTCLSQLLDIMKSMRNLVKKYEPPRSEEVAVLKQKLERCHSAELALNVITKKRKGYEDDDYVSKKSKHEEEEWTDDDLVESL
Sequence of CDK7/CycH/Mat1 (P51948 whole entry partner): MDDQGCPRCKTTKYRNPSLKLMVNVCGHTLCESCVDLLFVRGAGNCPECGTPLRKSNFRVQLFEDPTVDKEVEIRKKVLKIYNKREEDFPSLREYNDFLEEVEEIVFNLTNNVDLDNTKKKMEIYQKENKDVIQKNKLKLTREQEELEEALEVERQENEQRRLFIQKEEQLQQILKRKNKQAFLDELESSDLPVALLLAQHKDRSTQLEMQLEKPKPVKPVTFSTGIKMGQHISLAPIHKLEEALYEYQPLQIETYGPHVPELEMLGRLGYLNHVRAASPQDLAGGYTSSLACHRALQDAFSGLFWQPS
Sequence of CDK7/Mat1/CycH (P50613 whole entry): as the sequence (P50613 whole entry) above
Sequence of CDK7/Mat1/CycH (P51946 whole entry partner): as the sequence (P51946 whole entry partner) above
Sequence of CDK7/Mat1/CycH (P51948 whole entry partner): as the sequence (P51948 whole entry partner) above
Sequence of CDK9/CycT1 (P50750 whole entry): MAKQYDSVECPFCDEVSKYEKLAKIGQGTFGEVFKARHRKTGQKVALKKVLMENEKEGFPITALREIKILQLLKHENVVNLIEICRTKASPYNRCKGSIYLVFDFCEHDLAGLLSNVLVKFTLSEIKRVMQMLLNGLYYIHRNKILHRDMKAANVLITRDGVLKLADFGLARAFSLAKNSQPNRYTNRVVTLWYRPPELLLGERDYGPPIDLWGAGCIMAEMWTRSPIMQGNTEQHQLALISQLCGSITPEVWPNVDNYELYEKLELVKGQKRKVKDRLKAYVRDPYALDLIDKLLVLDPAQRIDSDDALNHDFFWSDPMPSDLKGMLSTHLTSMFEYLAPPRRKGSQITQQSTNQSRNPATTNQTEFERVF
Sequence of CDK9/CycT1 (O60563 whole entry partner): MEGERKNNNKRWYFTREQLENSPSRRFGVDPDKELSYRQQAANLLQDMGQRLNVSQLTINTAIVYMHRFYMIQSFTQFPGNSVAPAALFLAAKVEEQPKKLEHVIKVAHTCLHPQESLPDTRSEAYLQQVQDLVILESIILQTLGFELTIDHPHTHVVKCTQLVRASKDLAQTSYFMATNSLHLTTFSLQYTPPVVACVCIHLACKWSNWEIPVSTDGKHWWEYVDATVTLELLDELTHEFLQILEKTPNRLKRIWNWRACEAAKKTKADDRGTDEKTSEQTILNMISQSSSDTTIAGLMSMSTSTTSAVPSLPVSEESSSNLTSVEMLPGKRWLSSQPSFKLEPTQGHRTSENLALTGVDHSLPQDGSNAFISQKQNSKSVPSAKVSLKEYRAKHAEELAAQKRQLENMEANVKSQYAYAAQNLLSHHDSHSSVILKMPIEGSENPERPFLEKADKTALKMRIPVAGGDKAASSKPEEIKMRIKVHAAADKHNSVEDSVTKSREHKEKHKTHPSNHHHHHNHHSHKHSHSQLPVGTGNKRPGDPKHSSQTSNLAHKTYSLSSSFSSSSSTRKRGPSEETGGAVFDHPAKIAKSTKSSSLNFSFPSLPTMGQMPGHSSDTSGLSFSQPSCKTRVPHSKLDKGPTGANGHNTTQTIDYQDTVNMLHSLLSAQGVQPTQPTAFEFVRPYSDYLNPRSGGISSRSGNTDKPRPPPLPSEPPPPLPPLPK
Sequence of CDK7 (Homo sapiens, UniProt P50613) (P50613 2-346): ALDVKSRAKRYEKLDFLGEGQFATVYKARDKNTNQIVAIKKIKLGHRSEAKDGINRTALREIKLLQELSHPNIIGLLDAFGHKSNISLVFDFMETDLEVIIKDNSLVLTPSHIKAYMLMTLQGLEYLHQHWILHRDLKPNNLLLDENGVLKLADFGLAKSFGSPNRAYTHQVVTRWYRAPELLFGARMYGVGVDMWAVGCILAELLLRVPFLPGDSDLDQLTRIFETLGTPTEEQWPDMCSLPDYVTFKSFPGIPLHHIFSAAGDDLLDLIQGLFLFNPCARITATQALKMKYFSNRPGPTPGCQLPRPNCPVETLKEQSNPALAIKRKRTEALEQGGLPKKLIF
Sequence of CDK7 (Homo sapiens, UniProt P50613) (P51946 whole entry partner): as the sequence (P51946 whole entry partner) above
Sequence of CDK7 (Homo sapiens, UniProt P50613) (P51948 whole entry partner): as the sequence (P51948 whole entry partner) above

CN(C)C/C=C/C(=O)Nc1ccc(C(=O)N2CCC[C@@H](Nc3ncc(Cl)c(-c4c[nH]c5ccccc45)n3)C2)cc1 [THZ531]
times more potent on CDK12/13 than CDK7 (CDK12/13): approximately 20 times

CN(C)C/C=C/C(=O)Nc1ccc(C(=O)Nc2cccc(Nc3ncc(Cl)c(-c4c[nH]c5ccccc45)n3)c2)cc1 [THZ1, reference compound]
time required for equivalent engagement of CDK7 (>50%) (CDK7-cyclin H [1]; HAP1 cells): twice as long | GRmax (HAP1 cells [2]): negative | maximal inhibition of proliferation (Jurkat cells): inhibit proliferation to zero | effect on pulldown of cyclin K- CDK12/13 (cyclin K- CDK12/13): bound to both CDK7 and CDK12/13 | GRmax in CDK7-C312S cells [3]: unchanged | cell death by LIVE/DEAD dye (HAP1 cells [4]): induced substantially more cell death than YKL-5-124

CCC(=O)Nc1ccc(C(=O)Nc2n[nH]c3c2CN(C(=O)N[C@H](CN(C)C)c2ccccc2)C3(C)C)cc1 [YKL-5-167, (S)-N-(2-(dimethylamino)-1-phenylethyl)-6,6-dimethyl-3-(4-propionamidobenzamido)-4,6-dihydropyrrolo[3,4-c]pyrazole-5(1H)-carboxamide]
time required for equivalent engagement of CDK7 (>50%) (CDK7-cyclin H [1]; HAP1 cells): 6 h | fold less effective as a competitor for CDK7-cyclin H (CDK7-cyclin H [1]; relative to YKL-5-124): 100 fold | activity as competitor following washout (CDK7-cyclin H [1]; washout after 3-hour treatment): inactive following washout | effect on cell cycle distribution (HAP1 cells [5]): no effect on cell cycle distribution | inhibition of phosphorylation of RNA polymerase II substrate (CDK7 [6]): little or no inhibition | effect on CDK2 T-loop phosphorylation (CDK2(T160)): no detectable effect | fold higher concentrations required to function as a competitor (CDK7-cyclin H [7]): 10 fold | CDK7 engagement in KiNativ (CDK7 [8]): only weakly engaged | effect on CDK1 T-loop phosphorylation (phospho-CDK1(T161)): no detectable effect

C=CC(=O)Nc1ccc(C(=O)Nc2n[nH]c3c2CN(C(=O)N[C@H](CN(C)C)c2ccccc2)C3(C)C)cc1 [YKL-5-124, (S)-3-(4-acrylamidobenzamido)-N-(2-(dimethylammo)-1-phenylethyl)-6,6-dimethyl-4,6-dihydropyrrolo[3,4-c]pyrazole-5(1H)-carboxamide]
reduction of CDK7-cyclin H binding to bioTHZ1 (CDK7-cyclin H [1]; 100 nM, 30 min): > 50% | concentration that blocked pulldown of CDK7-cyclin H (CDK7-cyclin H [1]; HAP1 cells, 6 hours): about 30 nM | lowest concentration with engagement of CDK7 three hours after washout (CDK7-cyclin H [1]; washout after 3-hour treatment): 125 nM | effect on phosphorylation of S5 and other Pol II CTD serine residues [9]: no effect | effect on cell cycle distribution (HAP1 cells [5]): dose-dependent increase in G1 and G2/M phase cells and a corresponding loss of S phase cells | concentration at which strong anti-proliferative effects begin (HAP1 cells [2]; HAP1 and Jurkat cells): 100 nM | GRmax (HAP1 cells [2]): zero | maximal inhibition of proliferation (residual, of the original cell count) (Jurkat cells): ≤ 20% | PARP cleavage / apoptosis (PARP cleavage): apoptosis was not induced | inhibition of CDK13 (CDK13): no inhibition | Ki (CDK7/CycH/Mat1; 1 mM ATP, 2-step inactivation model): 0.0019 µM | covalently modifies CDK7 times faster than THZ1 (CDK7/CycH/Mat1; ratio of kinact values): approximately 11 times | number of differentially expressed genes (WT HAP1 cells): 1452 genes | IC50 (CDK7 [10]): 0.0535 µM | efficiency of covalent labeling of CDK7 [11]: approximately 99% | CDK7 bound (block of desthiobiotin-ATP probe) (CDK7 [8]): more than 65% | IC50 (CDK9/CycT1): 3.02 µM | time to inhibition of T-loop phosphorylation (phospho-CDK1(T161); HAP1, 2μM): ≤ 12 h | effect on CDK1 T-loop phosphorylation (phospho-CDK1(T161)): inhibited CDK1 T-loop phosphorylation | concentration for reduced CDK1/2 activation (phospho-CDK1(T161); HAP1 and Jurkat cells): exceeding 1 μM | effect on pulldown of cyclin K- CDK12/13 (cyclin K- CDK12/13): no effect | selectivity for CDK7 than CDK9 and CDK2 (CDK7/Mat1/CycH): 100 fold | IC50 (CDK7/Mat1/CycH; read-out: IC50 CDK7/Mat1/CycH, fixed time point, Km ATP): 0.0097 µM | IC50 (CDK2/CycA): 1.3 µM | effect on cell cycle distribution in CDK7-C312S cells [12]: cell cycle distribution was not affected | inhibition of CDK12 (CDK12): no inhibition | GR50 fold higher in CDK7-C312S than in wild-type cells ([3]; HAP1, 72 hours): at least 150 fold | GRmax in CDK7-C312S cells [3]: too high to be estimated accurately | number of differentially expressed genes (CDK7-C312S cells): 583 genes | inhibitory activity in the in vitro kinase assay with C312S mutant (CDK7 C312S): abolished the inhibitory activity | cell death by LIVE/DEAD dye (HAP1 cells [4]): substantially reduced in CDK7-C312S cells
